Article PMC4132844 (Nature communications, 2014)
Where two headings read alike, the source gives them in different places.

Columns and labels:
[1] = test system: CYP3A4 (expressed drug-metabolizing enzyme); experiment: TeamChip metabolism-induced toxicity assay, CYP3A4; format: cell-based; details: human, IC50, CYP3A4, Ad-CYP3A4 15 MOI; compound 48 h; n = 4
[2] = test system: THLE-2 cells (no enzyme, Ad-Null); experiment: TeamChip metabolism-induced toxicity assay, no enzyme control; format: cell-based; details: Homo sapiens, read-out: IC50, No enzyme
[3] = test system: CYP2C9 (expressed drug-metabolizing enzyme); experiment: TeamChip metabolism-induced toxicity assay, CYP2C9; format: cell-based; details: human
[4] = test system: P450 Mix: CYP2C9, CYP2D6, CYP3A4, CYP1A2, CYP2E1 (expressed); experiment: TeamChip metabolism-induced toxicity assay, P450 Mix; format: cell-based; details: human
[5] = test system: UGT1A4 (expressed metabolising enzyme); experiment: TeamChip metabolism-induced toxicity assay, UGT1A4; format: cell-based; details: human, IC50, UGT1A4, Ad-UGT1A4 15 MOI; compound 48 h; n = 4
[6] = test system: All Mix: CYP2C9, CYP2D6, CYP3A4, CYP1A2, CYP2E1, UGT1A4 (expressed); experiment: TeamChip metabolism-induced toxicity assay, All Mix; format: cell-based; details: human
[7] = test system: CYP2D6 (expressed drug-metabolizing enzyme); experiment: TeamChip metabolism-induced toxicity assay, CYP2D6; format: cell-based; details: human
[8] = test system: CYP1A2 (expressed drug-metabolizing enzyme); experiment: TeamChip metabolism-induced toxicity assay, CYP1A2; format: cell-based; details: human
THLE-2 cells [9] = experiment: Apoptosis assay; format: cell-based, human; details: THLE-2 cells on the TeamChip
[10] = test system: CYP2E1 (expressed drug-metabolizing enzyme); experiment: TeamChip metabolism-induced toxicity assay, CYP2E1; format: cell-based; details: human
Procedure, shortened: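 THLE-2 cells in Matrigel spotted onto micropillars at 4°C, held 18 h at 37°C, transduced 1 d with recombinant adenovirus carrying the enzyme gene (Ad-Null as no-enzyme control). Then exposed 2 d to test compound in BEGM. Washed twice in DPBS, Live/Dead stained 1 h in the dark, chip scanned.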

[11] = test system: HepaRG cells in 2D culture; details: read-out: IC50, HepaRG cells in 2D culture; cited from earlier work
[12] = test system: HepaRG cells in 3D culture; details: read-out: IC50, HepaRG cells in 3D culture; cited from earlier work
THLE-2 cells [13] = experiment: Intracellular GSH assay on the TeamChip; format: cell-based, human; details: exposed to 5 μM ketoconazole, at varying concentrations of acetaminophen
Procedure, shortened: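 THLE-2 cells in Matrigel spots on a micropillar chip, transduced with 15 MOI Ad-CYP3A4 or Ad-Null (control) for 1 d. Then exposed for 48 h to varying test compound with 5 μM CYP3A4 inhibitor. Washed twice in DPBS, stained 20 min in the dark with thiol green dye (intracellular GSH kit), chip scanned, GSH quantified; n = 3.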

Compound	IC50 at 48 h [1] [µM]	IC50 ([2]; 48 h) [µM]	IC50 ([2]; THLE-2, 48 h) [µM]	IC50 at 48 h [3] [µM]	IC50 at 48 h [4] [µM]	IC50 at 48 h [5] [µM]	IC50 at 48 h [6] [µM]	IC50 at 48 h [7] [µM]	IC50 at 48 h [8] [µM]	number of apoptotic cells (THLE-2 cells [9])	IC50 at 2 d [10] [µM]	IC50 [11] [µM]	IC50 [12] [µM]	intracellular GSH concentrations in CYP3A4-expressing THLE-2 cells (THLE-2 cells [13])
CC(C)C(=O)Nc1ccc([N+](=O)[O-])c(C(F)(F)F)c1 [Flutamide, flutamide]	[…]	45 ± 1.6	37 ± 9.7	25 ± 4.8	18 ± 4.1	38 ± 1.8	17 ± 1.1	27 ± 5.1	18 ± 0.5					
CN1CCN(CCCN2c3ccccc3Sc3ccc(C(F)(F)F)cc32)CC1 [Trifluoperazine, trifluoperazine]	110 ± 7.3	75 ± 11	80 ± 9.4	75 ± 12	53 ± 13	100 ± 12	110 ± 10	69 ± 9.3	120 ± 5.1					
COc1cccc2c1C(=O)c1c(O)c3c(c(O)c1C2=O)C[C@@](O)(C(=O)CO)C[C@@H]3O[C@H]1C[C@H](N)[C@H](O)[C@H](C)O1 [Doxorubicin, doxorubicin]										increased the number of apoptotic cells in a dose-dependent manner				
CC(=O)Nc1ccc(O)cc1 [Acetaminophen, acetaminophen]	[…]	1500 ± 63	1400 ± 250	930 ± 41	240 ± 74	2100 ± 52	640 ± 100	1100 ± 71	820 ± 21		180	26300	2700	
CC(=O)N1CCN(c2ccc(OCC3COC(Cn4ccnc4)(c4ccc(Cl)cc4Cl)O3)cc2)CC1 (centres unmarked) [ketoconazole]														unchanged
Cc1c(C)c2c(c(C)c1O)CCC(C)(COc1ccc(CC3SC(=O)NC3=O)cc1)O2 (centres unmarked) [Troglitazone, troglitazone]	[…]	110 ± 15	[…]	50 ± 4.9	51 ± 4.3	150 ± 11	62 ± 2.9	77 ± 4.2	39 ± 6.6					
Nc1c(CC(=O)O)cccc1C(=O)c1ccc(Br)cc1 [Bromfenac, bromfenac]	[…]	210 ± 17	190 ± 12	120 ± 6	220 ± 24	210 ± 14	[…]	170 ± 39	190 ± 37					
